High-throughput results: PubChem, several laboratories
Beta2AR agonist: activates human beta-2 adrenergic receptor causing internalization | Am2.2-beta2AR cells, FAP receptor internalization, flow cytometry | response, % (test concentration not listed) | actives 0.43% (n = 340,000) | AID 504454;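 active = response above a set limit, near 3 SD of response in nonfluorescent compounds, cut at about 42% in these data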
Target sequence (P07550 whole entry, looked up): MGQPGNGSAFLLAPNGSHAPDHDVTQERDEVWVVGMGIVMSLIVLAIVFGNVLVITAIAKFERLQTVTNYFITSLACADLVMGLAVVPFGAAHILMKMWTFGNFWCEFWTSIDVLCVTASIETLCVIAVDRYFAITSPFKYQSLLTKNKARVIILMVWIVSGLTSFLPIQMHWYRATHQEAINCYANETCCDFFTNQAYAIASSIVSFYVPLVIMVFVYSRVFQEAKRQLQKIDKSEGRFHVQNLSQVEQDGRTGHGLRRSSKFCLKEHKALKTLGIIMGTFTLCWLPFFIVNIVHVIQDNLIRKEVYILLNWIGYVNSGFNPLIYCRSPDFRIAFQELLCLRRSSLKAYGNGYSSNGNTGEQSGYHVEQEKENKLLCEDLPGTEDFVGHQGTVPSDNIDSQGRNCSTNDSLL
UPR XBP1 act: adaptive UPR (XBP1) activation; CHO-XBP1 luciferase reporter, IRE1-XBP1 UPR activation, luminescence; percent of tunicamycin response, DMSO as zero; activation, % at 20 µM; actives 0.33% (n = 330,000);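 active = versus positive control, 20 µM dose yields 30% or more activation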
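Assay system: IRE1-XBP1 luciferase reporter CHO line. Input: 1000 cells/well. Buffer or medium: F12 with 10% serum. Doses: 20 µM, 1% DMSO. Times: overnight seeding at 37 °C, 6 h compound treatment at 37 °C. Technique: Steady-Glo luciferase glow luminescence, 10 min after reagent addition.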
CHOP UPR activ: activators of apoptotic arm of unfolded protein response (CHOP) | activation, % at 10 µM | CHO-CHOP luciferase reporter, UPR activation, luminescence; percent of tunicamycin response over DMSO baseline | actives 0.34% (n = 330,000);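 active = at 10 µM dose, activation of 40% or more, normalized to positive control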
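System: CHO-CHOP luciferase reporter cell line | Buffer or medium: F12 medium containing 10% fetal bovine serum | Doses: One dose, 10 µM in 0.5% DMSO | Times: 6 h compound exposure at 37 °C after overnight seeding | Signal: Luciferase luminescence | Read-out: % activation vs tunicamycin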
Dynein cargo inh: blocks dynein driven cargo transport along microtubules | 3617.4 mouse cells, GR-EGFP nuclear translocation imaging; test concentration mostly 20 µM; stimulated with dexamethasone, 1 µM; hits give low values | z-score, hits read low | actives 0.47% (n = 220,000);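 active = plate z-score of nuclear minus cytoplasmic receptor signal below a set negative limit, without overly bright fluorescence or cell loss, cut at about -3.5 in these data, passing the limit was not always enough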;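 also: z-score of nuclear minus cytoplasmic ring GR-EGFP intensity difference per well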
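Buffer or medium: Induction medium lacking tetracycline, stripped serum | Also added: Dexamethasone agonist, 1.0 µM final, for 30 min | Timing: 48 h induction, 1 h compound, 30 min dex at 37 °C | Detection: Formaldehyde fixation, Hoechst nuclear stain, 10x automated fluorescence imaging | Measure: Nuclear versus cytoplasmic GR-EGFP signal, averaged per well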
CHOP inhibitor: inhibitors of CHOP induction in ER stress response; inhibition, % at 10 µM; CHO-K1 CHOP-promoter luciferase, tunicamycin-induced, 15-18 h; actives 3.8% (n = 220,000); AID 2732;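 active = compounds that reduced the stress-induced luciferase reporter signal by more than about 70% of percent inhibition, limit read from the data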
p-CIP stab down: lowers stability of the mouse p/CIP coactivator protein; Q05BA5; F442A p/CIP-EGFP cells, EGFP fluorescence, 16 h; decrease of EGFP signal, % at 10 µM; actives 0.01% (n = 290,000); AID 1984;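 active = EGFP signal decrease of at least 30% at 10 µM or well 3 SD below plate mean, unless failing retest; inactive = the rest, including hits failing retest or dose response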
XBP1 UPR conf: confirmation of adaptive unfolded protein response (XBP1) activators. activation, % at 20 µM. AID 485299. actives 63% (n = 1,000). shares compounds with UPR XBP1 act. CHO-XBP1 IRE1-XBP1 luciferase reporter, luminescence;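 active = reporter signal at least 30% of the positive control's activation in two or more of four replicate wells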
B2AR ag CP1: agonists of human beta-2 adrenergic receptor | AID 540358 | Am2.2-beta2AR cells, FAP surface receptor, flow cytometry; hits give low values | percent response (surface receptor), % at 10 µM | shares compounds with Beta2AR agonist | actives 25% (n = 1,100);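 active = surface receptor percent response at or below 58%, roughly 3 SD from nonfluorescent compounds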
B2AR FAP counter: fluorescence artifact in beta-2AR agonist FAP counterscreen; Am2.2 cells, FAP fluorogen flow cytometry; hits give low values; shares compounds with Beta2AR agonist; 1,100 tested, under 10 active; AID 588765; calls only at 10 µM;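 active = percent response below a set limit in fluorescence channel 1 and below 50% in channel 8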
Large screens that a line does not name were inactive (follow-up assays come after a bar, where shown). This excerpt belongs to a sample that is enriched for hits.

CN1CCN(Cc2nc3ccccc3c(=O)[nH]2)CC1	none
CCOC(=O)N1CCC(NC(=O)CCc2nc(C3=CCN(C)CC3)no2)CC1	none
CNCCc1ccccc1	none (no result: Beta2AR agonist)
CCc1ccc(N2C(=O)NC(=O)/C(=C\c3cccn3CCOc3ccc(C(C)C)cc3)C2=O)cc1	UPR XBP1 act 51, CHOP inhibitor 87 | XBP1 UPR conf 41
NS(=O)(=O)c1ccc(N=Cc2c(O)n(C3CCCCC3)c(=O)n(C3CCCCC3)c2=O)cc1	UPR XBP1 act 46, CHOP inhibitor 112 | XBP1 UPR conf 40
CNCCC(Oc1ccc(C(F)(F)F)cc1)c1ccccc1 (stereo not drawn)	none | B2AR ag CP1 inactive | B2AR FAP counter inactive
Cc1ccc(S(=O)(=O)NC(Cc2cnc[nH]2)C(=O)O)cc1 (stereo not drawn)	none
O=C1NC(=O)N(Cc2ccc(F)cc2)C(=O)/C1=C\c1ccoc1	none
Cc1ccc(N2C(=O)NC(=O)/C(=C\c3ccoc3)C2=O)cc1	none
O=C1NC(=O)N(Cc2ccc(F)cc2)C(=O)/C1=C/c1cccs1	UPR XBP1 act 39 | XBP1 UPR conf 40
OC(c1cccc(Cl)c1)(c1cccc(Cl)c1)C1CN2CCC1CC2 (stereo not drawn)	Beta2AR agonist 59 | B2AR ag CP1 inactive | B2AR FAP counter inactive
CN(C)c1ccc(/C=C/[N+](=O)[O-])cc1	UPR XBP1 act 59 | XBP1 UPR conf 33
OC(CNCc1ccccc1)c1ccc(Cl)cc1 (stereo not drawn)	none (no result: UPR XBP1 act, CHOP UPR activ, Dynein cargo inh, CHOP inhibitor, p-CIP stab down) | B2AR ag CP1 inactive | B2AR FAP counter inactive
CN1/C(=C\C=Nc2ccccc2)C(C)(C)c2ccccc21	none
Cn1cccc1/C=C1\C(=O)NC(=O)N(Cc2ccco2)C1=O	none (no result: UPR XBP1 act, CHOP UPR activ)
COC(=O)C1=C(c2cccc(OCc3ccccc3)c2)C[C@@H]2CC[C@H]1N2C(=O)NCc1cccc(F)c1	Beta2AR agonist 54 (no result: Dynein cargo inh, CHOP inhibitor, p-CIP stab down) | B2AR ag CP1 46 | B2AR FAP counter inactive
CCCCCCn1c(O)c(C=NC2CCCCC2N)c(=O)[nH]c1=O (stereo not drawn)	UPR XBP1 act 30 (no result: Beta2AR agonist) | XBP1 UPR conf inactive
